Key:
[1] = biological target: T1, Adrenergic receptor alpha-1 (Rattus norvegicus, UniProt P15823+P23944+P43140); assay: Displacement of [3H]prazosin from alpha-1 adrenergic receptor from rat brain cerebral cortex; type: tissue-based
T1 sequence (P15823 whole entry): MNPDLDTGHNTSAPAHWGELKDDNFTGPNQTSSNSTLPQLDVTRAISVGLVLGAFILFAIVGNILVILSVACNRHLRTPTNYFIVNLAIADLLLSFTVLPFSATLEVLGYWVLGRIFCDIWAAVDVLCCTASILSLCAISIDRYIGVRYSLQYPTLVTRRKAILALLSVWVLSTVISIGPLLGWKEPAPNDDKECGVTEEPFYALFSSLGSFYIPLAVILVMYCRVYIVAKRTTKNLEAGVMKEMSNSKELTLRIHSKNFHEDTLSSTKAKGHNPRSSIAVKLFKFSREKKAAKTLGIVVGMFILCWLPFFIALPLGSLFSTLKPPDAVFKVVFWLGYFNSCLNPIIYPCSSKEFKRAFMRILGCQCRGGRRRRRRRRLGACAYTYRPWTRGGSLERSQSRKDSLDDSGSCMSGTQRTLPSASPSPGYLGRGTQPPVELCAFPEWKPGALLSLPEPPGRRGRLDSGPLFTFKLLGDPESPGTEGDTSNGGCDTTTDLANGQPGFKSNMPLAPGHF
T1 sequence (P23944 whole entry): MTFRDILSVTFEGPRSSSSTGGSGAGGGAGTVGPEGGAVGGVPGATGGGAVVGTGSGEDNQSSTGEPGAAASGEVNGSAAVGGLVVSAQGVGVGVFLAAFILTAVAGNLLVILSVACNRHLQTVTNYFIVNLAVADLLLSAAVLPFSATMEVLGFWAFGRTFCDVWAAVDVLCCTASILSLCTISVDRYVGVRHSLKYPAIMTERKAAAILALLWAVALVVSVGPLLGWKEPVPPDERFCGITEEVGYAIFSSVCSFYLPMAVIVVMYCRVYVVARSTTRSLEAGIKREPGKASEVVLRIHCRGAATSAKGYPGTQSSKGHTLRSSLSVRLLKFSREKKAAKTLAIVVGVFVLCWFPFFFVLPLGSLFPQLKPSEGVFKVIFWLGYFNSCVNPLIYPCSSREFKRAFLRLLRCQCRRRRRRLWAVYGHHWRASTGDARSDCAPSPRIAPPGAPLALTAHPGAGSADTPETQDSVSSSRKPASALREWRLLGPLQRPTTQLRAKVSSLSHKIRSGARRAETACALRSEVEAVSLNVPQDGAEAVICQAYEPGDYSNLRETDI
T1 sequence (P43140 whole entry): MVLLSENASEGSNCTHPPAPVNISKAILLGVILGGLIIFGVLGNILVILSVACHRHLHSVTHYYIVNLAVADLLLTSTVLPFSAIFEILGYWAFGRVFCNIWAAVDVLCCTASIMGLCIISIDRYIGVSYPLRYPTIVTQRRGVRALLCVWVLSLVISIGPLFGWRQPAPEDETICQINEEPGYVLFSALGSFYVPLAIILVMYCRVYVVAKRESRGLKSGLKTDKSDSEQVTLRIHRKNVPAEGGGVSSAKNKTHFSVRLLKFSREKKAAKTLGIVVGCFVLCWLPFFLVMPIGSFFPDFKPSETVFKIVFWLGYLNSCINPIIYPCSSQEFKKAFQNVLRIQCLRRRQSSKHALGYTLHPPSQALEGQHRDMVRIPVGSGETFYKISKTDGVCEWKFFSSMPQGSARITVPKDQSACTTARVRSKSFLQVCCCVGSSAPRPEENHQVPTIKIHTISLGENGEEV
Procedure, shortened: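 Rat cerebral cortical membranes. Ki (nM) from displacement of saturable [3H]prazosin binding at α1 sites.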

[2] = biological target: T2, Adrenergic receptor alpha-2 (Rattus norvegicus, UniProt P22086+P19328+P22909); assay: Displacement of [3H]idazoxan from alpha-2 adrenergic receptor from rat brain cerebral cortex.; type: tissue-based
T2 sequence (P22086 whole entry): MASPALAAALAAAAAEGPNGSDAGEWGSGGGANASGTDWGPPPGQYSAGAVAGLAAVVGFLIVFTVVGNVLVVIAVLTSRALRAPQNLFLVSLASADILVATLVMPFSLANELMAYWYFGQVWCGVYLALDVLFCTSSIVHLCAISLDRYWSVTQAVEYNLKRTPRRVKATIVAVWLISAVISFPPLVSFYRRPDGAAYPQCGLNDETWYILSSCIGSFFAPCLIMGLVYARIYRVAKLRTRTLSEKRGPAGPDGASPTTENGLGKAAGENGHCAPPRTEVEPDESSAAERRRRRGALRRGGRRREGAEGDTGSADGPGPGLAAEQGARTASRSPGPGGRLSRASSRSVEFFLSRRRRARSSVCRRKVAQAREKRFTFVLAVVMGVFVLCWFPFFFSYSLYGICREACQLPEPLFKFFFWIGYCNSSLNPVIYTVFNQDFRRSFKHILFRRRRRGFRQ
T2 sequence (P19328 whole entry): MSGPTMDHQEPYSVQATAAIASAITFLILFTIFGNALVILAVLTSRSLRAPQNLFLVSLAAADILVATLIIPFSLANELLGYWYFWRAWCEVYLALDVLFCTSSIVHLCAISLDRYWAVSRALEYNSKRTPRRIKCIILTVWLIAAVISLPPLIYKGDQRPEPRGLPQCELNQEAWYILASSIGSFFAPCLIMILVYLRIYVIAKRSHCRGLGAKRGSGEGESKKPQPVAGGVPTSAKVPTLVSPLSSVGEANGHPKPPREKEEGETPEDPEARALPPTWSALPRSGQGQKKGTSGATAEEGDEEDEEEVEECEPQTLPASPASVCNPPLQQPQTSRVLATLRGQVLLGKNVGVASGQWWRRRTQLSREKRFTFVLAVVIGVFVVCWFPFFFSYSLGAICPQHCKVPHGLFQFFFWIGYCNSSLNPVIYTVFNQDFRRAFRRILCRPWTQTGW
T2 sequence (P22909 whole entry): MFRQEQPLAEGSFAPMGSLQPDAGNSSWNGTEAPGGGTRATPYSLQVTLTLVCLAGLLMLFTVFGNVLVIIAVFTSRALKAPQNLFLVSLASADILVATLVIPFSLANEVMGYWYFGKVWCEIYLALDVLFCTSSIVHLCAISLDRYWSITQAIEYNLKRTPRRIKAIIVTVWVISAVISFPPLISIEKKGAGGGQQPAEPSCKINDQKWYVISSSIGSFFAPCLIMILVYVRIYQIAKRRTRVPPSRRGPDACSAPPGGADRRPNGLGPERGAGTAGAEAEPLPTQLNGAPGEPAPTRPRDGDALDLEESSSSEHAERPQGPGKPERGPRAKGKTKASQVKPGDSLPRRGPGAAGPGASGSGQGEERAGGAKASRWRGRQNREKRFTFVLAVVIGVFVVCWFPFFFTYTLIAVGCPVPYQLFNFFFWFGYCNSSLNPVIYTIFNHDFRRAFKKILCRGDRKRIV
Procedure, shortened: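 Rat cerebral cortical membranes. Ki (nM) from displacement of saturable [3H]idazoxan binding at α2 sites.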

Rattus norvegicus = assay: Compound was evaluated in vivo for the reversal of maximal inhibitory effect of clonidine at 100 ug/kg(iv) in pithed rat vas deferens preparation; type: functional
[3] = biological target: Adenosine A2 receptor (Rattus norvegicus) (UniProt P29276+P30543); assay: Compound was evaluated for its ability to antagonise the inhibitory activity of clonidine, relative to idazoxan at prejunctional alpha-2 adrenergic receptor in rat vas deferens; type: functional, tissue-based
[4] = test system: Alpha-1 adrenergic receptor (Rattus norvegicus); assay: Compound was evaluated for its ability to antagonise the inhibitory activity of phenylephrine, relative to idazoxan at postjunctional alpha-1 adrenergic receptor in rat anococcygeus.
[5] = biological target: T3, Adrenergic receptor alpha-1 (Rattus norvegicus) (UniProt P15823+P23944+P43140); assay: Compound was evaluated for the antagonist potency at postjunctional alpha-1 adrenergic receptor in pithed rat diastolic bp test; type: functional
Procedure, shortened: (§1)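 Pithed rats; iv dose (μg/kg) giving a 2-fold shift (DR2) of the cirazoline dose-response curve on diastolic blood pressure. Separate groups, n = 6 minimum.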

[6] = biological target: T3, Adrenergic receptor alpha-1 (Rattus norvegicus); assay: Compound was evaluated for the antagonist potency at postjunctional alpha-1 adrenergic receptor in pithed rat diastolic bp test,; type: functional; procedure, shortened: as §1
[7] = biological target: T4, Adenosine receptor A1 (Rattus norvegicus) (UniProt P25099); assay: Compound was evaluated for its ability to antagonise the inhibitory activity of phenylephrine, relative to idazoxan at postjunctional alpha-1 adrenergic receptor in rat anococcygeus; type: functional
T4 sequence (whole entry): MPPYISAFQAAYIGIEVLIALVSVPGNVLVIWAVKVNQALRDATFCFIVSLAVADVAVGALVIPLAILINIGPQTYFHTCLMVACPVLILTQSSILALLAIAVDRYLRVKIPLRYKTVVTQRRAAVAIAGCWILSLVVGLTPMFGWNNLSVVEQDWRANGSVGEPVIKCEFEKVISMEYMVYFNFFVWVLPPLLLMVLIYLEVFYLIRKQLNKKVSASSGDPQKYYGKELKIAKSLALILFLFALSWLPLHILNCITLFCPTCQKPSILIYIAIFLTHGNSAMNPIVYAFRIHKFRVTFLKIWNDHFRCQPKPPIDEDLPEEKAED

[8] = test system: Alpha-2 adrenergic receptor (Rattus norvegicus); assay: Compound was evaluated for its ability to antagonise the inhibitory activity of clonidine, relative to idazoxan at prejunctional alpha-2 adrenergic receptor in rat vas deferens.

Ki [1] [nM] | Ki [2] [nM] | Structure (SMILES) | AD50 (Rattus norvegicus) [mg/kg] | other results
– | – | CC1(C2=NCCN2)COc2ccccc2O1 (stereo in doubt; 7) [listing 2 of 2 here] | – | Antagonist potency [3]: 0.67; Antagonist potency [4]: 0.28
– | – | COC1(C2=NCCN2)COc2ccccc2O1 (stereo in doubt; 4) [listing 1 of 2 here] | – | Antagonist potency [5]: 176
46439 | 8734 | C=C(C)C1(C2=NCCN2)COc2ccccc2O1 (single isomer, unassigned; (+)) [listing 1 of 2 here] | >14.444 | –
6763 | 256 | COC1(C2=NCCN2)COc2ccccc2O1 (single isomer, unassigned; (-)) [listing 1 of 2 here] | 0.786 | –
1473 | 8 | C=C(C)C1(C2=NCCN2)COc2ccccc2O1 (stereo in doubt; 12) [listing 1 of 2 here] | 0.0539 | –
– | – | COC1(C2=NCCN2)COc2ccccc2O1 (single isomer, unassigned; (-)) [listing 2 of 2 here] | – | Antagonist potency [6]: 12800
– | – | CC1(C2=NCCN2)COc2ccccc2O1 (single isomer, unassigned; (-)) [listing 1 of 2 here] | – | Antagonist potency [7]: < 0.023; Antagonist potency [8]: 0.005
– | – | C=C(C)C1(C2=NCCN2)COc2ccccc2O1 (stereo in doubt; 12) [listing 2 of 2 here] | – | Antagonist potency [8]: 0.8; Antagonist potency [4]: 0.6
1794 | 16.3 | C=C(C)C1(C2=NCCN2)COc2ccccc2O1 (stereo in doubt; 10) [listing 1 of 2 here] | 0.0712 | –
– | – | C=C(C)C1(C2=NCCN2)COc2ccccc2O1 (single isomer, unassigned; (+)) [listing 2 of 2 here] | – | Antagonist potency [8]: 0.0003; Antagonist potency [4]: 0.03
66 | 0.8 | COC1(C2=NCCN2)COc2ccccc2O1 (stereo in doubt; 4) [listing 2 of 2 here] | 0.00268 | –
– | – | C=C(C)C1(C2=NCCN2)COc2ccccc2O1 (stereo in doubt; 10) [listing 2 of 2 here] | – | Antagonist potency [8]: 0.4; Antagonist potency [4]: 0.07
27 | 0.36 | COC1(C2=NCCN2)COc2ccccc2O1 (single isomer, unassigned; (+)) [listing 1 of 2 here] | 0.00225 | –
– | – | CC1(C2=NCCN2)COc2ccccc2O1 (single isomer, unassigned; (+)) [listing 2 of 2 here] | – | Antagonist potency [8]: 1.3; Antagonist potency [4]: 0.09
– | – | COC1(C2=NCCN2)COc2ccccc2O1 (single isomer, unassigned; (+)) [listing 2 of 2 here] | – | Antagonist potency [5]: 58.9

Structure (SMILES) | Ki [1] [nM] | Ki [2] [nM] | AD50 (Rattus norvegicus) [mg/kg] | other results
CC1(C2=NCCN2)COc2ccccc2O1 (stereo in doubt; 7) [listing 1 of 2 here] | 449 | 4.4 | 0.0527 | –
CC1(C2=NCCN2)COc2ccccc2O1 (single isomer, unassigned; (+)) [listing 1 of 2 here] | 285 | 2.4 | 0.0258 | –
CC1(C2=NCCN2)COc2ccccc2O1 (single isomer, unassigned; (-)) [listing 2 of 2 here] | 13329 | 487 | 2.567 | –

Reference: ChEMBL document CHEMBL1123542, “Alpha-adrenoreceptor reagents. 4. Resolution of some potent selective prejunctional alpha 2-adrenoreceptor antagonists” (J Med Chem, 1986)
